Data taken from ChEMBL document CHEMBL4118161, “Synthesis and evaluation of novel dimethylpyridazine derivatives as hedgehog signaling pathway inhibitors” (Bioorg Med Chem, 2018).
Active and inactive are the calls of the source. No cut-off for these calls is given here.

Legend:
[1] = Inhibition of hedgehog signaling pathway in mouse Light2 cells after 48 hrs by Gli-luciferase reporter gene assay; format: cell-based
[2] = species: Mus musculus; experiment: Inhibition of hedgehog signaling pathway in mouse Light2 cells at 100 nM after 48 hrs by Gli-luciferase reporter gene assay relative to control; format: cell-based
In short: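 Single-concentration screen at 100 nM in Light II cells (NIH-3T3 with stable Gli-firefly luciferase reporter and Renilla luciferase vector), kept in DMEM/10% FBS with zeocin and G418 at 37°C, 5% CO₂. Cells treated 48 h; percent inhibition of Gli reporter from dual luciferase assay.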

[3] = system: Medulloblastoma cell; experiment: Anti-tumor activity against mouse Ptch+/- p53-/- medulloblastoma cells implanted in athymic nude mouse assessed as tumor growth inhibition at 20 mg/kg, po administered twice daily via gavage measured every other day during compound dosing; format: functional, organism-based
In short: (§1)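 Allograft from spontaneous intracranial medulloblastomas of Ptch+/-p53-/- mice, first passaged subcutaneously in athymic nude mice; 1 mm³ fragments implanted by trocar into the right flank. Oral gavage twice a day started at 150–200 mm³, in 0.5% NaCMC suspension. Caliper length and width taken every other day, V = L×W²/2. Five mice per group, means ± SEM.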

[4] = system: Mus musculus; experiment: Toxicity in athymic nude mouse implanted with mouse Ptch+/- p53-/- medulloblastoma cells assessed as body weight loss at 10 to 20 mg/kg, po administered twice daily via gavage measured every other day during compound dosing; format: organism-based; details: in vivo
In short: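 Nude mice bearing subcutaneous right-flank Ptch+/-p53-/- medulloblastoma fragment allografts, dosed by oral gavage twice daily (vehicle 0.5% NaCMC suspension) once tumors reached 150–200 mm³. Body weights recorded alongside caliper tumor measurements taken every other day; five animals per group.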

[5] = system: Medulloblastoma cell; experiment: Anti-tumor activity against mouse Ptch+/- p53-/- medulloblastoma cells implanted in athymic nude mouse assessed as tumor growth inhibition at 10 to 20 mg/kg, po administered twice daily via gavage measured every other day during compound dosing; format: functional, organism-based; in short: as §1

SMILES | IC50 [1] [nM] | inhibition [2] [%] | TGI [3] | Activity [4] | TGI [5]
Cc1c(-c2ccnn2C)nnc(N2CCC(NC(=O)c3ccc(Cl)cc3C(F)(F)F)CC2)c1C | 25.1 |  |  |  | 
Cc1c(-c2ccc(Cl)cc2)nnc(N2CCC(NC(=O)c3ccc(F)cc3C(F)(F)F)CC2)c1C | 43.8 | 85 |  |  | 
Cc1c(-c2ccnn2C)nnc(N2CCC(NC(=O)NC3CCCCCC3)CC2)c1C | > 100 | 45.7 |  |  | 
CS(=O)(=O)c1ccc(C(=O)Nc2ccc(Cl)c(-c3ccccn3)c2)c(Cl)c1 [VISMODEGIB] | 2.46 | 108 | Active |  | 
Cc1c(-c2ccnn2C)nnc(N2CCC(NC(=O)c3cc(F)ccc3C(F)(F)F)CC2)c1C | 61.5 | 82 |  |  | 
Cc1ccc(-c2nnc(N3CCC(NC(=O)c4ccc(F)cc4C(F)(F)F)CC3)c(C)c2C)cc1 | 12.2 | 101 |  |  | 
COc1ccc(-c2nnc(N3CCC(NC(=O)c4ccc(F)cc4C(F)(F)F)CC3)c(C)c2C)cc1 | 22 | 74.5 |  |  | 
CN(C(=O)c1ccc(F)cc1C(F)(F)F)C1CCN(c2nnc(-c3ccnn3C)c3ccccc23)CC1 [TALADEGIB] | 2.26 | 95 |  |  | 
Cc1c(-c2ccnn2C)nnc(N2CCN(C(=O)c3ccc(F)cc3C(F)(F)F)CC2)c1C | > 100 | -6.57 |  |  | 
Cc1c(-c2ccnn2C)nnc(N2CCC(Nc3ccc(C(C)(C)O)nn3)CC2)c1C | > 100 | 20.6 |  |  | 
Cc1c(-c2ccnn2C)nnc(N2CCC(NC(=O)Oc3ccccc3)CC2)c1C | > 100 | 41.2 |  |  | 
Cc1c(-c2ccnn2C)nnc(N2CCC(NC(=O)OC3CCCCC3)CC2)c1C | > 100 | 26.6 |  |  | 
Cc1c(-c2ccnn2C)nnc(N2CCC(Nc3cnc(C(C)(C)O)cn3)CC2)c1C | > 100 | 10.8 |  |  | 
Cc1c(-c2ccncc2)nnc(N2CCC(NC(=O)c3ccc(F)cc3C(F)(F)F)CC2)c1C | 43.2 | 76 |  |  | 
Cc1c(-c2ccnn2C)nnc(N2CCC(NC(=O)Nc3ccccc3)CC2)c1C | > 100 | 26.2 |  |  | 
Cc1c(-c2ccnn2C)nnc(N2CC[C@@H](NC(=O)c3ccc(F)cc3C(F)(F)F)C2)c1C | 36.4 | 54.1 |  |  | 
Cc1c(-c2ccnn2C)nnc(N2CCC(NC(=O)c3ccc(Oc4ccccc4F)cc3C(F)(F)F)CC2)c1C | 16.6 | 91.5 |  |  | 
Cc1c(-c2ccnn2C)nnc(N2CCC(NC(=O)c3c(F)cccc3C(F)(F)F)CC2)c1C | 42.9 | 79.8 |  |  | 

More lines, main results first:

IC50 [1] [nM] | SMILES | inhibition [2] [%] | TGI [3] | Activity [4] | TGI [5]
8.5 | Cc1c(-c2ccc(C#N)cc2)nnc(N2CCC(NC(=O)c3ccc(F)cc3C(F)(F)F)CC2)c1C | 111 |  |  | 
30 | Cc1c(-c2ccnn2C)nnc(N2CCC(N(C)C(=O)c3ccc(F)cc3C(F)(F)F)CC2)c1C | 60.9 |  |  | 
32.5 | Cc1c(-c2ccnn2C)nnc(N2CCC(NC(=O)c3ccc(Sc4ccccc4)cc3C(F)(F)F)CC2)c1C | 82.8 |  |  | 
2.33 | Cc1c(-c2ccnn2C)nnc(N2CCC(NC(=O)c3ccc(F)cc3C(F)(F)F)CC2)c1C | 89.5 |  | Non-Toxic | Active
> 100 | Cc1c(-c2ccnn2C)nnc(N2CCC(NC(=O)c3cccc(F)c3)CC2)c1C | 82.1 |  |  | 
32.8 | Cc1c(-c2ccnn2C)nnc(N2CCC(NC(=O)c3ccccc3C(F)(F)F)CC2)c1C | 79.7 |  |  | 
> 100 | Cc1c(-c2ccnn2C)nnc(N2CCC(Nc3ccc(C(C)(C)O)cn3)CC2)c1C | 31.8 |  |  | 
7.02 | Cc1c(-c2ccccc2Cl)nnc(N2CCC(NC(=O)c3ccc(F)cc3C(F)(F)F)CC2)c1C | 106 |  |  | 
> 100 | Cc1c(-c2ccnn2C)nnc(N2CCC(NC(=O)NC3CCCC3)CC2)c1C | 24.4 |  |  | 
25.5 | Cc1c(-c2ccccc2)nnc(N2CCC(NC(=O)c3ccc(F)cc3C(F)(F)F)CC2)c1C | 90.2 |  |  | 
> 100 | Cc1c(-c2ccnn2C)nnc(N2CCC(Nc3cnc(S(C)(=O)=O)cn3)CC2)c1C | 23.8 |  |  | 
> 100 | Cc1c(-c2ccnn2C)nnc(N2CCC(NC(=O)Nc3cccnc3)CC2)c1C | 3.47 |  |  | 
36.5 | Cc1c(-c2ccnn2C)nnc(N2CCC(NC(=O)c3ccc(Oc4ccccc4)cc3C(F)(F)F)CC2)c1C | 78.9 |  |  | 
